Measured values from ChEMBL document CHEMBL4619757, “Identification of new arylsulfide derivatives as anti-melanogenic agents in a zebrafish model” (Bioorg Med Chem Lett, 2020).
Active and inactive are the calls of the source. No cut-off for these calls is given here.

Experiments:
Danio rerio [1] = species: Danio rerio; assay: Antimelanogenic activity against zebrafish embryo assessed as whitening efficacy at 10 uM; assay type: functional, organism-based
Danio rerio [2] = species: Danio rerio; assay: Antimelanogenic activity against zebrafish embryo assessed as whitening efficacy; assay type: functional, organism-based
Outline: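 Synchronized zebrafish embryos were treated with compound and scored for pigmentation. Controls received 0.1% DMSO or 0.2 mM PTU.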

HMV-2 cell line [3] = assay: Antimelanogenic activity against human HMVII cells assessed as melanin content in cell lysate at 100 uM relative to control; assay type: functional
Outline: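 HMV-II human melanoma cells were cultured for 5 days with test sample or DMSO. Melanin pellets were collected from cell lysates, and total melanin content was expressed relative to the DMSO control.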

HMV-2 cell line [4] = assay: Antimelanogenic activity against human HMVII cells assessed as reduction in TRP1 mRNA level at 1 to 20 uM measured after 24 hrs by RT-PCR analysis; assay type: functional, cell-based
Outline: (§1)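 HMV-II melanoma cells were treated with compound for 24 h. MITF, TRP-1 and TRP-2 mRNA levels were then quantified by real-time RT-PCR.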

HMV-2 cell line [5] = assay: Antimelanogenic activity against human HMVII cells assessed as melanin content in cell lysate at 20 uM relative to control; assay type: functional
Outline: (§2)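 Human melanoma HMV-II cells were exposed to compound at 1, 10 or 20 µM. Melanin was pelleted from cell lysates, and total melanin content was expressed relative to the DMSO-treated control.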

HMV-2 cell line [6] = assay: Antimelanogenic activity against human HMVII cells assessed as change in melanin colour from black to brown; assay type: functional, cell-based
HMV-2 cell line [7] = assay: Cytotoxicity against human HMVII cells assessed as decrease in cell survival at 20 uM measured after 5 days by Cytox-reagent based relative to control; details: hmv-2, 120 h
Outline: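 HMV-II cells were seeded at 7,500 cells/well and cultured 24 h, then exposed to compound for 5 days. Viability was read with CytoX reagent.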

[8] = Toxicity against human eye assessed as effect on tissue viability up to 50 uM measured after 30 mins by MTT assay; assay type: tissue-based; details: 0.5 h
Outline: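 Reconstructed human ocular tissue (Neoderm-CD) was exposed to compound up to 50 µM and stained with MTT (1 mg/mL) for 30 min. Formazan was extracted with isopropanol and absorbance read at 570 nm.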

HMV-2 cell line [9] = assay: Antimelanogenic activity against human HMVII cells assessed as reduction in MITF mRNA level at 1 to 20 uM measured after 24 hrs by RT-PCR analysis; assay type: functional, cell-based; outline: as §1
HMV-2 cell line [10] = assay: Antimelanogenic activity against human HMVII cells assessed as melanin content in cell lysate at 10 uM relative to control; assay type: functional; outline: as §2
HMV-2 cell line [11] = assay: Antimelanogenic activity against human HMVII cells assessed as reduction in melanin content in cell lysate; assay type: functional, cell-based; outline: as §2
[12] = Toxicity against human skin assessed as effect on tissue viability up to 50 uM measured after 3 hrs by MTT assay
HMV-2 cell line [13] = assay: Antimelanogenic activity against human HMVII cells assessed as melanin content in cell lysate at 1 uM relative to control; assay type: functional; outline: as §2
HMV-2 cell line [14] = assay: Antimelanogenic activity against human HMVII cells assessed as reduction in TRP2 mRNA level at 1 to 20 uM measured after 24 hrs by RT-PCR analysis; assay type: functional, cell-based; outline: as §1
HMV-2 cell line [15] = assay: Antimelanogenic activity against human HMVII cells assessed as reduction in tyrosinase mRNA level at 10 to 20 uM measured after 24 hrs by RT-PCR analysis; assay type: functional, cell-based

Structure (SMILES)	Activity (Danio rerio [1])	other results
CCOC(=O)c1ccc(Sc2nccc3ccccc23)cc1	Active	–
Fc1ccc(Sc2nccc3ccccc23)c(F)c1	Active	–
c1ccc2c(Sc3nc4ccccc4s3)nccc2c1	inactive	–
c1ccc2c(Sc3nc4ccccc4[nH]3)nccc2c1	Active	–
Nc1ccc(Sc2nccc3ccccc23)cc1	Active	–
Fc1ccc(Sc2ncnc3c(Br)csc23)cc1	Active	Activity (Danio rerio [2]): Dose-dependent effect
Fc1ccc(Oc2nccc3ccccc23)cc1	inactive	–
c1cnc(Sc2nccc3ccccc23)nc1	Active	–
Fc1ccc(Sc2ncnc3[nH]cnc23)cc1	inactive	–
Fc1ccc(Nc2nccc3ccccc23)cc1	inactive	–
OC[C@H]1O[C@@H](Oc2ccc(O)cc2)[C@H](O)[C@@H](O)[C@@H]1O [ARBUTIN]	–	Activity (HMV-2 cell line [3]): 85.6%
c1ccc(Sc2nccc3ccccc23)nc1	Active	–
FC(F)(F)c1ccc(Sc2nccc3ccccc23)cc1	inactive	–
Fc1ccccc1Sc1nccc2ccccc12	Active	–
Fc1ccc(Sc2[nH]cnc3nccc2-3)cc1	Active	–
O=c1cc(CO)occ1O [KOJIC ACID]	–	Activity (HMV-2 cell line [3]): 45.9%
Clc1ccc(Sc2nccc3ccccc23)cc1	Active	–
c1ccc(Sc2nccc3ccccc23)cc1	Active	Activity (Danio rerio [2]): Dose-dependent effect
Fc1ccc(Sc2ncnc3cc[nH]c23)cc1	Active	–
c1ccc2c(Sc3nccc4ccccc34)nccc2c1	Active	–
Cc1ccc(Sc2nccc3ccccc23)cc1	Active	–
Fc1ccc(Sc2nccc3ccccc23)cc1	Active	inhibition (HMV-2 cell line [4]): Active; Activity (HMV-2 cell line [5]): 14.6%; Activity (HMV-2 cell line [6]): Active; Activity (HMV-2 cell line [7]): < 10%; Activity [8]: Non-Toxic; Activity (Danio rerio [2]): Dose-dependent effect; inhibition (HMV-2 cell line [9]): Active; Activity (HMV-2 cell line [10]): 31.3%; Activity (HMV-2 cell line [11]): Dose-dependent effect; Activity [12]: Non-Toxic; Activity (HMV-2 cell line [13]): 67.6%; inhibition (HMV-2 cell line [14]): Active; inhibition (HMV-2 cell line [15]): Active
